Residue numbers refer to the chain shown, from its start.
Columns and labels:
TnIYD [1] = molecular target: T1, TnIYD (Thermotoga neapolitana, UniProt B9K712); assay: Active site ligand binding by quenching of FMNox fluorescence, wild-type TnIYD
T1 sequence (B9K712 1-186): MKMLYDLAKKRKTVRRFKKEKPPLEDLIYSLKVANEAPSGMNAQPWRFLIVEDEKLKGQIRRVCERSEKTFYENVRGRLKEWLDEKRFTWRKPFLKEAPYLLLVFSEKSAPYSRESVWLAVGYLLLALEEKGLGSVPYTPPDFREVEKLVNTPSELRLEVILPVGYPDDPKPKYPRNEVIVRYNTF

TnIYD [2] = molecular target: T1, TnIYD; assay: Catalytic dehalogenation, steady-state kinetics; type: biochemical; details: for Km / kcat: substrate of TnIYD
TnIYD Y112A = molecular target: T2, TnIYD Y112A (Thermotoga neapolitana, UniProt B9K712, Y112A); assay: Active site ligand binding by quenching of FMNox fluorescence, Y112A variant
T2 sequence (B9K712 1-186 Y112A): T1 sequence (B9K712 1-186) with Y112A
Outline: (§1)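 C-terminal His6-tagged T. neapolitana IYD variants, made by mutagenesis, were expressed in E. coli Rosetta2 and purified on Ni-NTA. They were incubated with ~300 μM FMN and quantified by bound-FMN A450. Excitation was 450 nm and emission 516–526 nm. Dilution-corrected F/F0 versus ligand was fit to a two-state binding isotherm.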

TnIYD M41A = molecular target: T3, TnIYD M41A (Thermotoga neapolitana, UniProt B9K712, M41A); assay: Active site ligand binding by quenching of FMNox fluorescence, M41A variant
T3 sequence (B9K712 1-186 M41A): T1 sequence (B9K712 1-186) with M41A
Outline: as §1

TnIYD M41A/Y112A = molecular target: T4, TnIYD M41A/Y112A (Thermotoga neapolitana, UniProt B9K712, M41A/Y112A); type: binding
T4 sequence (B9K712 1-186 M41A/Y112A): T1 sequence (B9K712 1-186) with M41A, Y112A
Outline: as §1

TnIYD M41K = molecular target: T5, TnIYD M41K (Thermotoga neapolitana, UniProt B9K712, M41K); assay: Active site ligand binding by quenching of FMNox fluorescence, M41K variant
T5 sequence (B9K712 1-186 M41K): T1 sequence (B9K712 1-186) with M41K
Outline: as §1

TnIYD M41F = molecular target: T6, TnIYD M41F (Thermotoga neapolitana, UniProt B9K712, M41F); assay: Active site ligand binding by quenching of FMNox fluorescence, M41F variant
T6 sequence (B9K712 1-186 M41F): T1 sequence (B9K712 1-186) with M41F
Outline: as §1

TnIYD Y112A/W82A/F88A = molecular target: T7, TnIYD Y112A/W82A/F88A (Thermotoga neapolitana, UniProt B9K712, F88A/W82A/Y112A); type: binding
T7 sequence (B9K712 1-186 W82A/F88A/Y112A): T1 sequence (B9K712 1-186) with W82A, F88A, Y112A
Outline: as §1

IYD from mesophiles = details: cited from earlier work

Oc1ccccc1I [2-IP, 2-iodophenol]
Kd (TnIYD [1]): 31 ± 1 µM | difference in Km values for I-Tyr and 2-IP (TnIYD [2]; 25 °C): 19,000 fold | difference of kcat relative to the kcat value of I-Tyr (TnIYD [2]; 25 °C): 2 fold | efficiency (kcat/Km) relative to that for iodotyrosine (TnIYD [2]; 25 °C): less than 0.01% | Km (TnIYD [2]; 25 °C): 4.2 mM | kcat (TnIYD [2]; 25 °C): 0.014 ± 0.001 s⁻¹ | increase of kcat at 60 °C relative to 25 °C (TnIYD [2]; 60 °C vs 25 °C): less than 8 fold | Km (TnIYD [2]; 60 °C): 6.6 mM | kcat (TnIYD [2]; 60 °C): 0.108 ± 0.005 s⁻¹ | kcat/Km smaller than that for I-Tyr (TnIYD [2]; at both temperatures (25 °C and 60 °C)): more than 10,000 fold

N[C@@H](Cc1ccc(O)cc1)C(=O)O [Tyr, tyrosine]
Kd (TnIYD [1]): 0.45 ± 0.07 µM | Kd (TnIYD Y112A): 0.9 ± 0.1 µM | Kd (TnIYD M41A): 1.6 ± 0.2 µM | weakening of affinity by M41A substitution relative to wt TnIYD (TnIYD M41A; 25 °C): 3.6 fold | Kd (TnIYD M41A/Y112A): 0.95 ± 0.09 µM | decrease of affinity by M41A/Y112A variant relative to wt TnIYD (TnIYD M41A/Y112A; 25 °C): 2 fold | Kd (TnIYD M41K): 7.4 ± 0.2 µM | decrease of affinity by M41K variant relative to wt TnIYD (TnIYD M41K; 25 °C): 16 fold | Kd (TnIYD M41F): 0.09 ± 0.06 µM | enhancement of binding by M41F variant relative to wt TnIYD (TnIYD M41F; 25 °C): 5 fold | Kd (TnIYD Y112A/W82A/F88A): 1200 ± 20 µM | weakening of binding by W82A/F88A/Y112A triple mutant relative to wt TnIYD (TnIYD Y112A/W82A/F88A; 25 °C): more than 2600 fold | affinity of Tyr to IYD from mesophiles (IYD from mesophiles): too weak to measure
